What was measured:
Nucleic Acid [1] = assay: Inhibitory activity against LA-Taq DNA polymerase; type: nucleic-acid assay, Thermus aquaticus
Outline: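 LA-Taq PCR in 1× LA-Taq buffer with 2.5 mM Mg2+ and 0.2 mM each dNTP, plus graded levels of nonnatural triphosphate. Cycling: 95 °C 5 min; 30 cycles of 95 °C 30 s, 50 °C 30 s, 72 °C 60 s; final 72 °C 5 min. Amplified bands measured by phosphorimager; concentration for 50% inhibition determined; two independent experiments averaged.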

Nucleic Acid [2] = assay: Inhibitory activity against Pfu DNA polymerase.; type: nucleic-acid assay, Pyrococcus furiosus
Outline: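 Native Pfu polymerase (Pyrococcus furiosus) in native Pfu buffer, 2 mM Mg2+, 0.2 mM each dNTP, with various concentrations of nonnatural triphosphate. Cycling: 95 °C 5 min; 30 cycles of 95 °C 30 s, 50 °C 30 s, 72 °C 60 s; final 72 °C 5 min. PCR bands quantified by phosphorimager; IC50 at 50% inhibition; average of two independent runs.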

[3] = Inhibitory activity against Ex Taq DNA polymerase; type: nucleic-acid assay, Thermus aquaticus
Outline: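 PCR inhibition assay in 1× Ex Taq buffer, 2 mM Mg2+, 0.2 mM each dNTP, with various concentrations of nonnatural triphosphate added. Cycling: 95 °C 5 min; 30 cycles of 95 °C 30 s, 50 °C 30 s, 72 °C 60 s; final 72 °C 5 min. Product bands quantified by phosphorimager; IC50 taken as concentration giving 50% inhibition of amplification; mean of two independent experiments.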

Nucleic Acid [4] = assay: Inhibitory activity against Z-Taq DNA polymerase; type: nucleic-acid assay, Thermus aquaticus
Outline: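 Z-Taq amplification in 1× Z-Taq buffer, 3 mM Mg2+, 0.2 mM each dNTP, with various nonnatural triphosphate concentrations. Cycling: 95 °C 5 min; 25 cycles of 95 °C 30 s, 50 °C 30 s, 72 °C 30 s; final 72 °C 5 min. Phosphorimager quantitation of product bands; IC50 as 50% inhibition concentration; mean of two independent experiments.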

[5] = target: Pyrobest DNA polymerase (Pyrococcus sp.); assay: Inhibitory activity against Pyrobest DNA polymerase.

IC50 (Nucleic Acid [1]) [µM]	IC50 (Nucleic Acid [2]) [µM]	IC50 [3] [µM]	IC50 (Nucleic Acid [4]) [µM]	IC50 [5] [µM]	SMILES
3100	900	1900	6200	2700	O=P(O)(O)OP(=O)(O)OP(=O)(O)OCC1O[C@@H](c2cccc(O)c2)CC1O (stereo not given in full)
3700	900	1600	3700	1500	O=P(O)(O)OP(=O)(O)OP(=O)(O)OCC1O[C@@H](c2ccc(O)cc2)CC1O (stereo not given in full)
700	200	30	300	500	O=P(O)(O)OP(=O)(O)OP(=O)(O)OCC1O[C@@H](c2ccc(O)c(O)c2)CC1O (stereo not given in full)
2400	800	1700	3100	1400	O=P(O)(O)OP(=O)(O)OP(=O)(O)OCC1O[C@@H](c2ccccc2O)CC1O (stereo not given in full)
> 16000	> 16000	> 16000	> 16000	> 16000	O=P(O)(O)OP(=O)(O)OP(=O)(O)OCC1O[C@@H](c2ccccc2)CC1O (stereo not given in full)
